# Compound activity deposited in PubChem by Johns Hopkins Ion Channel Center.
# TRPC6 activator: mouse TRPC6 channel activators, primary screen, cell-based, HEK293, membrane potential dye | Short transient receptor potential channel 6 (Mus musculus), Q61143 | HEK293-TRPC6 membrane potential dye fluorescence; stronger effect = higher value | B-score at 10 µM | actives 0.13% (n = 310,000);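 active = B-score of the integrated fluorescence ratio above library mean plus 3 SD, and starting fluorescence ratio within library mean plus 5 SD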;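 also: higher score means more depolarization so channel activation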
# Target sequence (Q61143 whole entry, looked up): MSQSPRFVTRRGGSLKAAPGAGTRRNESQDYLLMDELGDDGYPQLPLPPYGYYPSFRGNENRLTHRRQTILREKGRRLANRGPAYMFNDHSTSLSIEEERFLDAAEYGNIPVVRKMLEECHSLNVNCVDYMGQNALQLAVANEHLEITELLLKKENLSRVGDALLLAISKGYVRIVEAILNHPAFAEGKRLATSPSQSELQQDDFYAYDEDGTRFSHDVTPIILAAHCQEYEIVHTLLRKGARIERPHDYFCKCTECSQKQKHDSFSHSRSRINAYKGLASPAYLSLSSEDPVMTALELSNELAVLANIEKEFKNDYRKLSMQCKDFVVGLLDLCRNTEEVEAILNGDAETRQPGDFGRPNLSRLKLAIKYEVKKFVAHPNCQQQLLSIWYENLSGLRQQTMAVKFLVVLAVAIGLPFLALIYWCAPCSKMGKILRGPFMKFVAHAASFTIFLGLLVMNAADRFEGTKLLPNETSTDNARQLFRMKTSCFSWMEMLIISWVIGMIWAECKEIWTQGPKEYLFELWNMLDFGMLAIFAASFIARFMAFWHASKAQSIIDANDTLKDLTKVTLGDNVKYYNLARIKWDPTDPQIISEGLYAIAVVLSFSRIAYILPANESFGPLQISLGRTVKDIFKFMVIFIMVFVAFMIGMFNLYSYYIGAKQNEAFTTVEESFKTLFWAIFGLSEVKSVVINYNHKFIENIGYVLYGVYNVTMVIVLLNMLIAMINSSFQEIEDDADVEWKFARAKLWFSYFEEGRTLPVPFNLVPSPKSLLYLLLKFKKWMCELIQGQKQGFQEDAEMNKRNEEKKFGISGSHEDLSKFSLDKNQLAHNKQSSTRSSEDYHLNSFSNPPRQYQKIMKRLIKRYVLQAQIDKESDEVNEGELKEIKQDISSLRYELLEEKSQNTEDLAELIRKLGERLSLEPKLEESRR
# TRPC4 potent: positive allosteric modulators of TRPC4, primary screen, cell-based, mouse TRPC4beta, HEK293 mu-opioid, Fluo-4 calcium. Short transient receptor potential channel 4 (Mus musculus), Q9QUQ5. DAMGO EC20, Fluo-4 Ca2+ flux; stronger effect = higher value. B-score at 10 µM. actives 0.42% (n = 310,000);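 active = B-score of calcium response area above 5 SD of library B-scores, with initial fluorescence ratio within 5 SD of library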;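 also: B-score of integrated fluorescence ratio over time as area under calcium response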
# TRPC4 agonist: activators of mouse TRPC4 channel, primary screen, Fluo4 calcium, HEK293 TRPC4beta/mu-opioid cells; Short transient receptor potential channel 4 (Mus musculus), Q9QUQ5; B-score at 10 µM; Fluo4 calcium fluorescence; stronger effect = higher value; actives 0.49% (n = 310,000);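 active = B-score above 5 SD of library B-scores, and initial fluorescence ratio not above library mean plus 5 SD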;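 also: positive B-score marks a calcium rise read as TRPC4 activation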
#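 Assay system – TRPC4beta and mu-opioid receptor HEK293 stable cells · Measured by – Fluo4 fluorescence, kinetic · Schedule – dye loading 45 min room temperature, 110 s kinetic read · Read-out – B-scored integrated calcium fluorescence ratio · Controls – buffer and maximal DAMGO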
# TRPC4 inh: inhibitors of mouse TRPC4 channel, primary screen, Fluo4 calcium, HEK293 TRPC4beta/mu-opioid cells; actives 0.39% (n = 300,000); Short transient receptor potential channel 4 (Mus musculus), Q9QUQ5; B-score at 10 µM; DAMGO-evoked Fluo4 calcium flux; stronger effect = lower value; AID 2247, 2010;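 active = B-score over 3 SD under the library average, no early fluorescence shift, positive overall ratio signal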
#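 Assay system: TRPC4beta/mu-opioid receptor HEK293 cell line; compound dosing: single concentration per test compound; detection: Fluo4 Ca2+ flux fluorescence; evaluation: per-well B score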
# TRPC6 inh: mouse TRPC6 channel inhibitors, primary screen, cell-based, HEK293, membrane potential dye. ACh-evoked depolarization; stronger effect = lower value. B-score at 10 µM. actives 1.1% (n = 310,000). AID 2553, 2010;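 active = B-score under library mean minus 3 SD, initial fluorescence not abnormally high, positive integrated signal ratio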;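 also: B-score derived from integrated fluorescence ratio over the kinetic read; more negative B-score means stronger inhibition of depolarization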
# Active calls of the source: *; i = inactive. Shown are actives, neighbours in structure and some others; about 2.3% of the full set was active somewhere.
SMILES,TRPC6 activator,TRPC4 potent,TRPC4 agonist,TRPC4 inh,TRPC6 inh
COc1ccc(C(CNc2ccc(C(F)(F)F)cn2)N(C)C)cc1OC (stereo unspecified),i,i,i,-6*,i
Cc1ccsc1/C=C(\C#N)C(=O)Nc1c(C)n(C)n(-c2ccccc2)c1=O,i,11*,i,i,i
Nc1ncc([N+](=O)[O-])c(N2CCCCCC2)n1,i,i,i,i,i
Cc1[nH]c2ccccc2c1C(c1ccncc1)N1CCN(c2ccccn2)CC1 (stereo unspecified),i,i,49*,i,i
CN(C)CCOC(=O)c1cccc(Br)c1,i,10*,44*,i,i
CN(C)CCCn1c(=O)n(CCc2ccccc2)c(=O)c2c3c(sc21)CCCCC3,i,22*,i,i,i
COc1ccc(Cl)cc1C(=O)Nc1ccccc1N1CCN(C)CC1,i,i,126*,i,i
Cc1ccc(OCc2cc(C(=O)N(C)CCc3nc4ccccc4[nH]3)no2)cc1C,i,i,i,-6*,i
COc1ccccc1-c1ccc(/C=C2/C=C(C)OC2=O)o1,i,i,i,i,i
CCc1nc(CNC(=O)C2CCC(=O)N(Cc3cccc(OC)c3)C2)no1 (stereo unspecified),i,i,i,i,i
COC(=O)c1cc(C(=O)c2c(C)cc3ccccn23)cc([N+](=O)[O-])c1,i,i,i,i,i
O=C(NNC(=S)NC(=O)c1ccccc1[N+](=O)[O-])c1ccc(Cl)cc1Cl,i,i,49*,i,i
CCOC(=O)Cn1c(=O)oc2cc(S(=O)(=O)N3CCC(N4CCCCC4)CC3)ccc21,i,11*,i,i,i
CC(=O)Nc1ccc(C(=O)NNC(=O)C2C3CCCCC32)cc1 (stereo unspecified),i,i,i,i,i
O=[N+]([O-])c1ccccc1OCCCN1CCc2ccccc2C1,i,i,i,i,i
CCN(c1ccc(C)cc1C)S(=O)(=O)c1nnc(NC(=O)C(C)(C)C)s1,i,i,i,i,i
CC(=O)Nc1ccc(S(=O)(=O)N2CCN(c3cc(C(F)(F)F)ccn3)CC2)cc1,i,i,i,i,i
COc1ccc2c(C)cc(N3CCN(Cc4ccccc4)CC3)nc2c1,i,i,i,i,i
O=C(Cn1ncc2c(=O)oc3ccccc3c21)NC1CC1,i,i,i,i,i
Cc1cc(NC(=O)CSCC(=O)OC(C)C(=O)c2cc(C)c(C)cc2C)no1 (stereo unspecified),i,i,i,-6*,i
CCCN(CCC)CCNC(=S)Nc1ccc2nc3n(c(=O)c2c1)CCCCC3,i,i,88*,i,i
NCCNC(=O)Cn1c(=O)c2c3c(sc2n(Cc2ccccc2)c1=O)CCCC3,i,i,i,i,i
COc1ccc([N+](=O)[O-])cc1NC(=O)C(C)OC(=O)C1CCC1 (stereo unspecified),i,i,i,i,i
COc1ccc2nc(C)cc(Nc3ccc(C(=O)O)cc3)c2c1,i,i,i,i,i
COc1ccc(C(=O)Nc2cccc(N(C)S(C)(=O)=O)c2)cc1OC,i,i,i,i,i
O=C(CN1CC[n+]2c(-c3cccs3)csc21)c1ccc(Br)cc1,i,i,i,i,-5*
COc1ccccc1C(=O)Nc1ccnn1C1CCN(Cc2cnn(C)c2C)CC1,i,i,i,i,i
Cc1cc(Nc2ccccc2)nc(NCc2ccccc2)n1,i,i,i,-6*,i
